Results taken from ChEMBL document CHEMBL4673384, “Studying Histone Deacetylase Inhibition and Apoptosis Induction of Psammaplin A Monomers with Modified Thiol Group” (ACS Med Chem Lett, 2021).
Calls of active or inactive are those of the source. No cut-off for these calls is given here.

Tests used:
[1] = Antitumor activity against mouse LL/2 cells inoculated in C57BL/6J mouse assessed as reduction of tumor weight at 100 mg/kg, ip administered for 12 days and measured at day 14 (reference value: 1.2 +/- 0.3 g); assay type: functional, Lewis lung carcinoma; conditions: time 12 day
[2] = Antiproliferative activity against mouse LL/2 cells assessed as cell growth inhibition incubated for 96 hrs by MTT assay; assay type: functional, Lewis lung carcinoma
[3] = biological target: T1, Protein deacetylase HDAC6 (Homo sapiens, UniProt Q9UBN7); assay: Inhibition of recombinant full length C-terminal FLAG-tagged human HDAC6 expressed in baculovirus infected Sf9 cells using Boc-Lys(Ac)-AMC as substrate preincubated for 15 mins followed by substrate addition and measured after 60 mins by fluorescence based assay
T1 sequence (Q9UBN7 whole entry): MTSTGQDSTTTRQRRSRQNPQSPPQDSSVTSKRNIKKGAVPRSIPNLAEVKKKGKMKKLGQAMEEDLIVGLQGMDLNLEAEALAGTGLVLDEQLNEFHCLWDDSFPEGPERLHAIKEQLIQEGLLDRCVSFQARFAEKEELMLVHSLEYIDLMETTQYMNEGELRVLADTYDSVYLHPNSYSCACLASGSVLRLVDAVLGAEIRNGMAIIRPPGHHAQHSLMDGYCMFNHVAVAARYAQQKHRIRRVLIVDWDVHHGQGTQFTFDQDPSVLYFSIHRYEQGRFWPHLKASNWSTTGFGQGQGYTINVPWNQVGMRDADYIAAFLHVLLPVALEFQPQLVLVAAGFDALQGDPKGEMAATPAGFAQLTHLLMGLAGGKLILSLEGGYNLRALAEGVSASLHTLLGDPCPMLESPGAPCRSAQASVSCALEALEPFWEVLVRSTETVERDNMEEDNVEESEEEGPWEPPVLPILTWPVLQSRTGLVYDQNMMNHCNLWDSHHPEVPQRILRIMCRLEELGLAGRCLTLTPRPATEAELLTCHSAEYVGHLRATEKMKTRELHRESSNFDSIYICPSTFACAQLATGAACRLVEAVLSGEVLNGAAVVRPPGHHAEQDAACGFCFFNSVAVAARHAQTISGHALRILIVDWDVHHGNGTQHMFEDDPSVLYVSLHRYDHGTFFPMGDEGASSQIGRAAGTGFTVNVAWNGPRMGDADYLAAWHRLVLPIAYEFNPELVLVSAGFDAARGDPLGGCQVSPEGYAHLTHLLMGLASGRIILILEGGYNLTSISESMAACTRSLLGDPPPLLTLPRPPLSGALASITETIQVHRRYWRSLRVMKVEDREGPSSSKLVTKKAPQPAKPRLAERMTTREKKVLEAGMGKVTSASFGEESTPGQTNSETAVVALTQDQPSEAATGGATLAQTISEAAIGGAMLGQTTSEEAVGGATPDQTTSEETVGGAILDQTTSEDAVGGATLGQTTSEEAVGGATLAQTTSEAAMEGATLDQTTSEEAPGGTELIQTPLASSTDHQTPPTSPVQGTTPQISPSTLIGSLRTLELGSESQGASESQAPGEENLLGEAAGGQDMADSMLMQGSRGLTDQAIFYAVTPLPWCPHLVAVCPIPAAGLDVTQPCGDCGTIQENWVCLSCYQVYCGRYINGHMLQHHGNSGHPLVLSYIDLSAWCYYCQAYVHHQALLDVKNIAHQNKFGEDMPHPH

HL-60 [4] = assay: Growth inhibition of human HL-60 cells after 72 hrs by trypan blue dye based assay; assay type: functional
Summary of the method: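 HL-60 leukemia cells were exposed to compound for 72 h. Growth inhibition is reported as IG50 (half the growth inhibition concentration), as means plus SD of three independent experiments.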

[5] = Toxicity in mouse LL/2 cells inoculated C57BL/6J mouse assessed as effect on body weight by measuring initial body weight at 100 mg/kg, ip administered for 12 days and measured for every 2 days (reference value: 18.6 +/- 0.8 g); assay type: organism-based; conditions: in vivo, 288 h, time 12 day
Histone deacetylase 2 [6] = biological target: T2, Histone deacetylase 2 (Homo sapiens, UniProt Q92769); assay: Inhibition of recombinant full length C-terminal FLAG-tagged human HDAC2 expressed in baculovirus infected Sf9 cells using Boc-Lys(Ac)-AMC as substrate preincubated for 15 mins followed by substrate addition and measured after 60 mins by fluorescence based assay
T2 sequence (Q92769 whole entry): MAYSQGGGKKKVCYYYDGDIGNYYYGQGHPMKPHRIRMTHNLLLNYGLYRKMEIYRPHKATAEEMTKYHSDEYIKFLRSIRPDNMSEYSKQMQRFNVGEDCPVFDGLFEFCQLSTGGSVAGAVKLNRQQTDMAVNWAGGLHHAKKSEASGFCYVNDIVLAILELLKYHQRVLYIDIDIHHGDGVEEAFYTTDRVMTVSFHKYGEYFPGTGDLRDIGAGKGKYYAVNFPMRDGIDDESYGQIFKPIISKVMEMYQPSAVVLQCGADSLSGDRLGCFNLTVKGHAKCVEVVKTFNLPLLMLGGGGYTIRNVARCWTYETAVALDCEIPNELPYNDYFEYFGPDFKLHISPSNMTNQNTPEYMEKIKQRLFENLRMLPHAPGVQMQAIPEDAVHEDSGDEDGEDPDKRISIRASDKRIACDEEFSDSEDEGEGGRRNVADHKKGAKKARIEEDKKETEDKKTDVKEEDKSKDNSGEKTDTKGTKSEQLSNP

MCF7 = assay: Antiproliferative activity against human MCF7 cells assessed as cell growth inhibition incubated for 96 hrs by MTT assay; assay type: functional
[7] = Toxicity in mouse LL/2 cells inoculated C57BL/6J mouse assessed as effect on body weight by measuring end body weight at 100 mg/kg, ip administered for 12 days and measured for every 2 days (reference value: 17.8 +/- 0.7 g); assay type: organism-based; conditions: in vivo, 288 h, time 12 day
HCT-116 = assay: Antiproliferative activity against human HCT-116 cells assessed as cell growth inhibition incubated for 96 hrs by MTT assay; assay type: functional
[8] = biological target: Histone deacetylase 3/Nuclear receptor corepressor 2 (HDAC3/NCoR2) (Homo sapiens, UniProt O15379); assay: Inhibition of C-terminal His-tagged recombinant human HDAC3 (1 to 428 residues)/N-terminal GST-tagged recombinant human NCoR2 (395 to 489 residues) co-expressed in baculovirus infected Sf9 cells using Boc-Lys(Ac)-AMC as substrate preincubated for 15 mins followed by substrate addition and measured after 60 mins by fluorescence based assay
Chain of Histone deacetylase 3/Nuclear receptor corepressor 2 (HDAC3/NCoR2) (O15379 whole entry, the tested form may be a part): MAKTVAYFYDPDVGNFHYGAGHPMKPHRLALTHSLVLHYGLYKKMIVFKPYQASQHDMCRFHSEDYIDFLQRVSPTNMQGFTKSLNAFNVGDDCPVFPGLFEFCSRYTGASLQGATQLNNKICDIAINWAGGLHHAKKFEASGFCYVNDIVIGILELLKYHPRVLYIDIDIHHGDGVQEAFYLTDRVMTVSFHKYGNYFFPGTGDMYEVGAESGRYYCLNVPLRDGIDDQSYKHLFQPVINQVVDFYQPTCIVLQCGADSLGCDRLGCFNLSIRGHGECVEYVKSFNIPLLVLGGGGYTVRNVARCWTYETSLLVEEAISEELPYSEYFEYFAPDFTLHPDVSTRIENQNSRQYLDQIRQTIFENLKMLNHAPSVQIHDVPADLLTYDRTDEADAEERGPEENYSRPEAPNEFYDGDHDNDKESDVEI
Chain of Histone deacetylase 3/Nuclear receptor corepressor 2 (HDAC3/NCoR2) (Q9Y618 whole entry, further chain, the tested form may be a part): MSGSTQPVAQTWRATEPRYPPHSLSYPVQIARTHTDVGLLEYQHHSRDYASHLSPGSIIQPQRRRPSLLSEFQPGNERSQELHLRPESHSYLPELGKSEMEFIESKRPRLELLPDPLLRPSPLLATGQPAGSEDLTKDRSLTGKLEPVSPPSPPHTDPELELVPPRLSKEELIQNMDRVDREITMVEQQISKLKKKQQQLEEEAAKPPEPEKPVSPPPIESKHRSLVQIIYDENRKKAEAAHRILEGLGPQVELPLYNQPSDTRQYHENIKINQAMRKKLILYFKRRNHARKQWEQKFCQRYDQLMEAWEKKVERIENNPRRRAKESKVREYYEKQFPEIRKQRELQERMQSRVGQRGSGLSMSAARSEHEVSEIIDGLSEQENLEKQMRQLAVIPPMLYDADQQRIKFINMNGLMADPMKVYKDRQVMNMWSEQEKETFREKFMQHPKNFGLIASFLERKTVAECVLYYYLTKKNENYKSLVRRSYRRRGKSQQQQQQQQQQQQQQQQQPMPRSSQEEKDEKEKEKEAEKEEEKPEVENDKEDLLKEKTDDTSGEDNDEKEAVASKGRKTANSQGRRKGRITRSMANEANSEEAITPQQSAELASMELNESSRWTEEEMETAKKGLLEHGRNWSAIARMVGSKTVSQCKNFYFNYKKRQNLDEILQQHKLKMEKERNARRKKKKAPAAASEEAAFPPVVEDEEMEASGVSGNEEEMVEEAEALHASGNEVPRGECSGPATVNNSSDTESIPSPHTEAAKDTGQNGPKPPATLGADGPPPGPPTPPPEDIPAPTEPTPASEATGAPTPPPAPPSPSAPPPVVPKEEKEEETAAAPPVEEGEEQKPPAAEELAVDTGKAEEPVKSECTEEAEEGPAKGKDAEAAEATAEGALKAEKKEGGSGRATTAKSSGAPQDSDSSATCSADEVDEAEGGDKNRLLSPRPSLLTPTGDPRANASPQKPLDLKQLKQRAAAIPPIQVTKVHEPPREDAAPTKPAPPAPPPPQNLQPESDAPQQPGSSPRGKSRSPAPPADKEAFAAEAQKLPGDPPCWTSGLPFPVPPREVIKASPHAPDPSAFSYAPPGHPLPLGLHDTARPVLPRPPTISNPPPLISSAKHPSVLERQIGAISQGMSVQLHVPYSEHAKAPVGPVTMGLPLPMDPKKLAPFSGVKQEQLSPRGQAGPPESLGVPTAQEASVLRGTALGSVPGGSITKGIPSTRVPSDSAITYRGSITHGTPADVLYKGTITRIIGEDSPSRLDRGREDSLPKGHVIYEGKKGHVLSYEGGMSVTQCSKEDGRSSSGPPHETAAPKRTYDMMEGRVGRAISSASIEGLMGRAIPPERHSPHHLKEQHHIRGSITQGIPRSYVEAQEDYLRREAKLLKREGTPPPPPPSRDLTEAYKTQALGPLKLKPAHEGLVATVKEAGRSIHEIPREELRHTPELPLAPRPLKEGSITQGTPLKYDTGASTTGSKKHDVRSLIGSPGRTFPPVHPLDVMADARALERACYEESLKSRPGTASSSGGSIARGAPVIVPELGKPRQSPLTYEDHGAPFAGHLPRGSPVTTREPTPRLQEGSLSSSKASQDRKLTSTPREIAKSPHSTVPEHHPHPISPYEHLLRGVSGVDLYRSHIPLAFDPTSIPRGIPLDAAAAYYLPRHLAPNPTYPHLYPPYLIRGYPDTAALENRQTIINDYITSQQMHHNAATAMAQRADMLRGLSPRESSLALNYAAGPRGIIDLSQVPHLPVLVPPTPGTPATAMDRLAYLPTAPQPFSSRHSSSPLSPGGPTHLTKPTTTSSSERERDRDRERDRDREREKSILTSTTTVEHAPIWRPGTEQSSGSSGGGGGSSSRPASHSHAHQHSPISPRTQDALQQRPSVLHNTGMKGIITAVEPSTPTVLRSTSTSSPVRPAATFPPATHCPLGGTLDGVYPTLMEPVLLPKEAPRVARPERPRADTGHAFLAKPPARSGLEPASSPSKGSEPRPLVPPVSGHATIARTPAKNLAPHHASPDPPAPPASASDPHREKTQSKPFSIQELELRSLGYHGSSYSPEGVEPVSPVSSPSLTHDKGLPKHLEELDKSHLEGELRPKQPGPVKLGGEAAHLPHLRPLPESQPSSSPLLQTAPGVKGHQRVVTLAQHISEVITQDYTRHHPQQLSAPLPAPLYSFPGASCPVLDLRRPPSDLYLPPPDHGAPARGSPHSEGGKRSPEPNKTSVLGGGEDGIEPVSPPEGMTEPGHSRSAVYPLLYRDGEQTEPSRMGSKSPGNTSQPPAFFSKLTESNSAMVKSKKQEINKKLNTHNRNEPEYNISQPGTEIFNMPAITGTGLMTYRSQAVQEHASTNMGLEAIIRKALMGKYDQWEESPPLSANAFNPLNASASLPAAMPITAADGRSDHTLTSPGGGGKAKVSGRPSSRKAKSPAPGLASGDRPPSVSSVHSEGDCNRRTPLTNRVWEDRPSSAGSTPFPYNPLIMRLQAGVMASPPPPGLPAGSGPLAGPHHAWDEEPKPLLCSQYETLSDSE

A549 = assay: Antiproliferative activity against human A549 cells assessed as cell growth inhibition incubated for 96 hrs by MTT assay; assay type: functional
Histone deacetylase 1 [9] = biological target: T3, Histone deacetylase 1 (Homo sapiens, UniProt Q13547); assay: Inhibition of recombinant full length C-terminal FLAG/His-tagged human HDAC1 expressed in baculovirus infected Sf9 cells using Boc-Lys(Ac)-AMC as substrate preincubated for 15 mins followed by substrate addition and measured after 60 mins by fluorescence based assay
T3 sequence (Q13547 whole entry): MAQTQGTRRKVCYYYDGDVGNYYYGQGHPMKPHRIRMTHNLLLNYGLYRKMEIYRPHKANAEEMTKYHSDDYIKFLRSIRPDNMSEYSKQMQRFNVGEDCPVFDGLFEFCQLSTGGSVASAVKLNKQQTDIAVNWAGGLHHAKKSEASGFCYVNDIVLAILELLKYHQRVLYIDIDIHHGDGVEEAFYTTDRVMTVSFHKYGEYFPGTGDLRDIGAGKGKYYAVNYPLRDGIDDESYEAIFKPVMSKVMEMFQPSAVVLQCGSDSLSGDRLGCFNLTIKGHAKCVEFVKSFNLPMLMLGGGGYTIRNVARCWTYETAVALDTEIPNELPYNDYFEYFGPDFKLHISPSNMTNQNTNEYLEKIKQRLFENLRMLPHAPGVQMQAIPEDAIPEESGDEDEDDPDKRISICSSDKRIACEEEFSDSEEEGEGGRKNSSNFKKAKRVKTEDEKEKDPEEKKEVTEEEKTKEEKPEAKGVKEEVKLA

[10] = Antitumor activity against mouse LL/2 cells inoculated in C57BL/6J mouse assessed as tumor growth inhibition at 100 mg/kg, ip administered for 12 days; assay type: functional, Lewis lung carcinoma; design: scale not given: the % may be the effect or the level left; conditions: time 12 day
HL-60 [11] = assay: Induction of apoptosis in human HL-60 cells assessed as early apoptotic cells at 40 uM incubated for 24 hrs by propidium iodide and annexin-V FITC staining based FACS analysis (reference value: 2.0 %); assay type: functional
HL-60 [12] = assay: Induction of apoptosis in human HL-60 cells assessed as viable cells at 40 uM incubated for 24 hrs by propidium iodide and annexin-V FITC staining based FACS analysis (reference value: 96.3 %); assay type: functional; conditions: read-out: Activity
HL-60 [13] = assay: Induction of apoptosis in human HL-60 cells assessed as cleavage of PARP at 20 uM after 24 hrs Western blot analysis; assay type: functional, cell-based
Summary of the method: (§1)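 HL-60 cells were treated for 24 h at the indicated concentrations, then analysed by Western blot. Blots were probed for cleavage of PARP and caspase-3, -8 and -9. Ac-H3, Ac-α-tubulin and β-actin were also detected, with β-actin as the loading reference.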

HL-60 [14] = assay: Induction of apoptosis in human HL-60 cells assessed as cleavage of caspase-9 at 20 uM after 24 hrs Western blot analysis; assay type: functional, cell-based; summary of the method: as §1
Histone deacetylase 2 [15] = biological target: T2, Histone deacetylase 2; assay: Inhibition of HDAC2 in human HL-60 cells assessed as increase in Ac-H3 level at 2 uM incubated for 24 hrs by Western blot analysis; assay type: cell-based
Summary of the method: (§2)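 Compound given to HL-60 cells for 24 h at the stated concentrations, then lysed. Acetyl-histone H3 and acetyl-α-tubulin levels were read by Western blot, with total H3, α-tubulin or β-actin as references.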

HL-60 [16] = assay: Induction of apoptosis in human HL-60 cells assessed as necrotic cells at 40 uM incubated for 24 hrs by propidium iodide and annexin-V FITC staining based FACS analysis (reference value: 0.1 %); assay type: functional
HL-60 [17] = assay: Induction of apoptosis in human HL-60 cells assessed as late apoptotic cells at 20 uM incubated for 24 hrs by propidium iodide and annexin-V FITC staining based FACS analysis (reference value: 1.7 %); assay type: functional
HL-60 [18] = assay: Induction of apoptosis in human HL-60 cells assessed as viable cells at 20 uM incubated for 24 hrs by propidium iodide and annexin-V FITC staining based FACS analysis (reference value: 96.3 %); assay type: functional; conditions: read-out: Activity
HL-60 [19] = assay: Induction of apoptosis in human HL-60 cells assessed as cleavage of caspase-8 at 20 uM after 24 hrs Western blot analysis; assay type: functional, cell-based; summary of the method: as §1
HL-60 [20] = assay: Induction of apoptosis in human HL-60 cells assessed as late apoptotic cells at 40 uM incubated for 24 hrs by propidium iodide and annexin-V FITC staining based FACS analysis (reference value: 1.7 %); assay type: functional
HL-60 [21] = assay: Induction of apoptosis in human HL-60 cells assessed as early apoptotic cells at 20 uM incubated for 24 hrs by propidium iodide and annexin-V FITC staining based FACS analysis (reference value: 2.0 %); assay type: functional
HL-60 [22] = assay: Induction of apoptosis in human HL-60 cells assessed as necrotic cells at 20 uM incubated for 24 hrs by propidium iodide and annexin-V FITC staining based FACS analysis (reference value: 0.1 %); assay type: functional
[23] = biological target: Histone deacetylase 3 (Homo sapiens) (UniProt O15379); assay: Inhibition of HDAC3 in human HL-60 cells assessed as increase in Ac-H3 level at 20 uM incubated for 24 hrs by Western blot analysis; assay type: cell-based; summary of the method: as §2
Chain of Histone deacetylase 3 (Homo sapiens) (O15379 whole entry): as the sequence (O15379 whole entry, the tested form may be a part) above

Histone deacetylase 1 [24] = biological target: T3, Histone deacetylase 1; assay: Inhibition of HDAC1 in human HL-60 cells assessed as increase in Ac-H3 level at 2 uM incubated for 24 hrs by Western blot analysis; assay type: cell-based; summary of the method: as §2
HL-60 [25] = assay: Induction of apoptosis in human HL-60 cells assessed as cleavage of caspase-3 at 20 uM after 24 hrs Western blot analysis; assay type: functional, cell-based; summary of the method: as §1
HL-60 [26] = assay: Induction of apoptosis in human HL-60 cells assessed as necrotic cells at 2 uM incubated for 24 hrs by propidium iodide and annexin-V FITC staining based FACS analysis (reference value: 0.3 %); assay type: functional
HL-60 [27] = assay: Induction of apoptosis in human HL-60 cells assessed as late apoptotic cells at 2 uM incubated for 24 hrs by propidium iodide and annexin-V FITC staining based FACS analysis (reference value: 4.8 %); assay type: functional
[28] = biological target: T4, Protein deacetylase HDAC6 (Homo sapiens) (UniProt Q9UBN7); assay: Inhibition of HDAC6 in human HL-60 cells assessed as increase in acetylated alpha tubulin level at 0.5 uM after 24 hrs by Western blot analysis; assay type: cell-based; summary of the method: as §2
T4 sequence (whole entry): T1 sequence (Q9UBN7 whole entry)

HL-60 [29] = assay: Induction of apoptosis in human HL-60 cells assessed as early apoptotic cells at 2 uM incubated for 24 hrs by propidium iodide and annexin-V FITC staining based FACS analysis (reference value: 2.8 %); assay type: functional

Row | Compound | IC50 [3] [µM] | IG50 (HL-60 [4]) [µM] | IC50 (Histone deacetylase 2 [6]) [µM] | IC50 [8] [µM] | IC50 (Histone deacetylase 1 [9]) [µM] | Activity (HL-60 [11]) [%] | viability at 40 µM (HL-60 [12]) [%] | Activity (HL-60 [13]) | Activity (HL-60 [14]) | inhibition (Histone deacetylase 2 [15]) | Activity (HL-60 [16]) [%] | Activity (HL-60 [17]) [%] | viability at 20 µM (HL-60 [18]) [%] | Activity (HL-60 [19]) | Activity (HL-60 [20]) [%] | Activity (HL-60 [21]) [%] | Activity (HL-60 [22]) [%] | inhibition [23] | inhibition (Histone deacetylase 1 [24]) | Activity (HL-60 [25]) | also measured
1 | Nc1ccccc1NC(=O)CCCCCCCNC(=O)/C(Cc1ccc(O)c(Br)c1)=N/O | > 1 | 5.2 | > 1 | 0.17 | > 1 |  |  |  |  |  |  |  |  |  |  |  |  |  |  |  | Activity [1]: 0.8 g; IG50 [2]: 12.2 µM; Activity [5]: 18.6 g; IG50 (MCF7): 17.9 µM; Activity [7]: 18.5 g; IG50 (HCT-116): 11.9 µM; IG50 (A549): 26 µM; Activity [10]: 36.5%
2 | Nc1ccccc1NC(=O)CCCCCCNC(=O)/C(Cc1ccc(O)c(Br)c1)=N/O | > 1 | 14 | > 1 | 0.13 | > 1 | 3.1 | 87.9 | inactive | inactive | inactive | 0.6 | 4 | 94.2 | inactive | 8.4 | 1.7 | 0.1 | Active | inactive | inactive | 
3 | Nc1ccccc1NC(=O)CCCCCNC(=O)/C(Cc1ccc(O)c(Br)c1)=N/O | > 1 | 14.3 | > 1 | 0.18 | > 1 | 3.8 | 85.7 | inactive | inactive | inactive | 0.4 | 2.8 | 95.6 | inactive | 10.2 | 1.5 | 0.1 | Active | inactive | inactive | 
4 | O=C(CCCCCCC(=O)Nc1ccc([C@H]2O[C@@H](CSc3nc(-c4ccccc4)c(-c4ccccc4)o3)C[C@@H](c3ccc(CO)cc3)O2)cc1)NO [TUBACIN] |  |  |  |  |  |  |  |  |  |  |  |  |  |  |  |  |  |  |  |  | Activity (HL-60 [26]): 0.8%; Activity (HL-60 [27]): 8.8%; inhibition [28]: Active; Activity (HL-60 [29]): 3.9%
